# Measurements reported in ChEMBL document CHEMBL4043205, “Picomolar inhibition of β-galactosidase (bovine liver) attributed to loop closure” (Bioorg Med Chem, 2017).
# Calls of active or inactive are those of the source. No cut-off for these calls is given here.
# Legend:
# [1] = biological target: T1, Beta-galactosidase (Bos taurus) (UniProt Q58D55); test: Competitive inhibition of bovine liver beta-galactosidase using 4-nitrophenyl-beta-D-galactopyranoside substrate measured over 240 mins at 10 mins intervals by UV/Vis spectroscopy based Eddie-Hofstee plot
# T1 sequence (whole entry): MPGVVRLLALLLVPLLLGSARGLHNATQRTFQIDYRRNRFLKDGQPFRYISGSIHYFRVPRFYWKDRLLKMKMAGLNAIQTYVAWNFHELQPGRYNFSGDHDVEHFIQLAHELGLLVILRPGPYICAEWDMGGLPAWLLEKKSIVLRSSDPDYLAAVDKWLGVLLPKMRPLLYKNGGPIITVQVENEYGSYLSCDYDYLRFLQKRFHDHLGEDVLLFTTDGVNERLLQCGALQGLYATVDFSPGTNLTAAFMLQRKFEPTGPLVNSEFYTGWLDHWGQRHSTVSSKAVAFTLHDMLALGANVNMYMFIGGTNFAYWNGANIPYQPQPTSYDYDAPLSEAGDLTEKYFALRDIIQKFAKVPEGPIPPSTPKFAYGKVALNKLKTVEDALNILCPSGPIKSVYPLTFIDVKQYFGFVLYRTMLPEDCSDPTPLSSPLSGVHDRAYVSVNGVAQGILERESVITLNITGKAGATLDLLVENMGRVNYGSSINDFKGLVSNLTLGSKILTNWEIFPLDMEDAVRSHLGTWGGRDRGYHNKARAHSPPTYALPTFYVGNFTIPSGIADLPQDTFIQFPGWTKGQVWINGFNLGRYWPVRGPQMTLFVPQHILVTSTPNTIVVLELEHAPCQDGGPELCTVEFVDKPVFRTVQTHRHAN
# Aspergillus oryzae [2] = test: Inhibition of Aspergillus oryzae beta-galactosidase using 2-chloro-4-nitrophenyl b-dgalactopyranoside substrate by Eddie-Hofstee plot
# [3] = Inhibition of Aspergillus oryzae beta-galactosidase using 2-chloro-4-nitrophenyl b-dgalactopyranoside substrate relative to control
# Aspergillus oryzae [4] = test: Inhibition of Aspergillus oryzae beta-galactosidase using 2-chloro-4-nitrophenyl b-dgalactopyranoside substrate by Lineweaver-Burk plot
# [5] = biological target: T1, Beta-galactosidase (Bos taurus); test: Competitive inhibition of bovine liver beta-galactosidase using 4-nitrophenyl-beta-D-galactopyranoside substrate measured over 240 mins at 10 mins intervals by UV/Vis spectroscopy based Lineweaver-Burk plot
# Beta-galactosidase [6] = biological target: T2, Beta-galactosidase (Bos taurus, UniProt Q58D55); test: Inhibition of bovine liver beta-galactosidase using 4-nitrophenyl-beta-D-galactopyranoside substrate measured over 240 mins at 10 mins intervals by UV/Vis spectroscopy
# T2 sequence (Q58D55 whole entry): T1 sequence (whole entry)
# Summary of the method: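 Bovine liver enzyme in 5 mM HEPES pH 7.50; 4-nitrophenyl-β-D-galactopyranoside mixed with 11 inhibitor dilutions (stocks 0.005–200 μM), equilibrated 30 °C 30 min, then enzyme added. Absorbance at 405 nm followed 240 min; final reads converted to percent inhibition against buffer control, plotted versus log inhibitor concentration; duplicates.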
# Beta-galactosidase [7] = biological target: T2, Beta-galactosidase; test: Inhibition of bovine liver beta-galactosidase pre-incubated for 30 mins with 4-nitrophenyl-beta-D-galactopyranoside substrate before enzyme addition measured over 45 mins at 27 secs intervals by UV/Vis based spectroscopy
# Summary of the method: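 Bovine liver enzyme (stock aliquot thawed, diluted in 5 mM HEPES, kept on ice). Varied 4-nitrophenyl-β-D-galactopyranoside with fixed inhibitor, pH 7.50 HEPES, equilibrated 30 °C 30 min before enzyme; 405 nm read for 45 min. Initial rates via ε 13,300 M−1 cm−1, fitted Michaelis-Menten at ≥2 inhibitor levels; competitive Ki from K′m = Km(1+[I]/Ki); duplicates, Lineweaver-Burk check.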
# [8] = Inhibition of Aspergillus oryzae beta-galactosidase using 2-chloro-4-nitrophenyl b-dgalactopyranoside substrate
SMILES,competitive inhibition (qualitative call) [1],inhibition activity (qualitative) (Aspergillus oryzae [2]),IC50 [3],inhibition activity (Aspergillus oryzae [4]),"Inhibition mode (qualitative, Lineweaver-Burk) [5]",IC50 (Beta-galactosidase [6]),Ki (Beta-galactosidase [7]),Ki [8]
CCC/N=C1\N[C@H](CO)[C@H](O)[C@H](O)[C@H]1O,Active,Active,226 nM,Active,Active,1030 nM,0.32 nM,149 nM
CO[C@@H]1[C@H](O)[C@@H](O)C(NCc2ccc(C)cc2)=N[C@@H]1CO,Active,Active,40700 nM,Active,Active,9200 nM,840 nM,1400 nM
OC[C@H]1N/C(=N\CC2CCCCCC2)[C@H](O)[C@@H](O)[C@H]1O,Active,Active,36 nM,Active,Active,45.4 nM,0.16 nM,6.3 nM
Cc1ccccc1C/N=C1\N[C@H](CO)[C@H](O)[C@H](O)[C@H]1O,Active,Active,623 nM,Active,Active,118 nM,0.2 nM,23.6 nM
CC(C)(C)c1ccc(C/N=C2\N[C@H](CO)[C@H](O)[C@H](O)[C@H]2O)cc1,Active,Active,122 nM,Active,Active,412 nM,0.11 nM,20.6 nM
O=C1N[C@H](CO)[C@H](O)[C@H](O)[C@H]1O,Active,Active,> 50000 nM,Active,Active,8700 nM,2700 nM,615 nM
Cc1ccc(C/N=C2\N[C@H](CO)[C@H](O)[C@H](O)[C@H]2O)cc1,Active,Active,36 nM,Active,Active,57.6 nM,0.07 nM,8 nM
OC[C@H]1N/C(=N\CC2CC2)[C@H](O)[C@@H](O)[C@H]1O,Active,Active,36 nM,Active,Active,> 1400 nM,0.39 nM,9.5 nM
CCCCCCCCCCCNC1=N[C@H](CO)[C@H](O)[C@H](O)[C@H]1O,Active,Active,33.5 nM,Active,Active,42.7 nM,0.24 nM,48.4 nM
Cc1cccc(C/N=C2\N[C@H](CO)[C@H](O)[C@H](O)[C@H]2O)c1,Active,Active,131 nM,Active,Active,16.2 nM,0.11 nM,29.4 nM
Cc1ccc(CNC2=N[C@H](CO)[C@H](O)[C@H](O)C2)cc1,Active,Active,33300 nM,Active,Active,850 nM,0.6 nM,2400 nM
COc1ccc(C/N=C2\N[C@H](CO)[C@H](O)[C@H](O)[C@H]2O)cc1,Active,Active,150 nM,Active,Active,26.2 nM,0.12 nM,17.1 nM
OC[C@H]1N/C(=N\C2CCCCC2)[C@H](O)[C@@H](O)[C@H]1O,Active,Active,4870 nM,Active,Active,> 1000 nM,2.34 nM,602 nM
OC[C@H]1N/C(=N\Cc2cccc(F)c2)[C@H](O)[C@@H](O)[C@H]1O,Active,Active,115 nM,Active,Active,9.4 nM,0.13 nM,20.3 nM
OC[C@H]1N/C(=N\CCCc2ccccc2)[C@H](O)[C@@H](O)[C@H]1O,Active,Active,36 nM,Active,Active,41.3 nM,0.06 nM,8.6 nM
CCCCCCC/N=C1\N[C@H](CO)[C@H](O)[C@H](O)[C@H]1O,Active,Active,107 nM,Active,Active,24.1 nM,0.11 nM,10.8 nM
OC[C@H]1N/C(=N\Cc2ccccc2F)[C@H](O)[C@@H](O)[C@H]1O,Active,Active,117 nM,Active,Active,43.1 nM,0.23 nM,16.1 nM
OC[C@H]1N/C(=N\Cc2ccc(C(F)(F)F)cc2)[C@H](O)[C@@H](O)[C@H]1O,Active,Active,122 nM,Active,Active,15.2 nM,0.16 nM,15.7 nM
OC[C@H]1N/C(=N\C2CC2)[C@H](O)[C@@H](O)[C@H]1O,Active,Active,369 nM,Active,Active,> 1000 nM,0.32 nM,31.9 nM
OC[C@H]1N/C(=N\CC2CCCCC2)[C@H](O)[C@@H](O)[C@H]1O,Active,Active,22 nM,Active,Active,11.6 nM,0.08 nM,11.3 nM
OC[C@H]1N/C(=N\Cc2ccc(F)cc2)[C@H](O)[C@@H](O)[C@H]1O,Active,Active,331 nM,Active,Active,9.1 nM,0.19 nM,10.1 nM
CCCCC(CC)CNC1=N[C@H](CO)[C@H](O)[C@H](O)[C@H]1O (stereo partly specified),Active,Active,36 nM,Active,Active,21.6 nM,0.18 nM,7.8 nM
